Series [1] has as its target T1, Acetylcholinesterase (Electrophorus electricus, UniProt O42275). The experiment in a line: Prodrug activation assessed as Electrophorus electricus Type V-S acetylcholinesterase mediated 3,4-diaminopyridine release measured 3 hrs post enzymatic hydrolysis by reverse phase HPLC. In a few lines: (§1)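 Prodrug at 500 µM was incubated with 1.0 U eel AChE or equine BChE in 100 mM sodium phosphate pH 8.0 for 3 h at 37°C. Reaction was quenched with glacial acetic acid. Released 3,4-DAP was measured by C18 reverse-phase HPLC (TFA water/acetonitrile gradient, 254 and 320 nm) and quantified from peak area against authentic standards.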

Series [2] deals with T2, Butyrylcholinesterase (Equus caballus, UniProt Q9N1N9). As to the kind of experiment: Prodrug activation assessed as equine serum BChE-mediated 3,4-diaminopyridine release measured 3 hrs post enzymatic hydrolysis by reverse phase HPLC. The following applies: horse. In a few lines:
as §1

The target of series [3] is T1, Acetylcholinesterase. The experiment in a line: Inhibition of Electrophorus electricus Type V-S acetylcholinesterase using […] as substrate by spectrophotometric Ellman's assay. Summed up:
(§2)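 Ellman method at 37°C in 100 mM sodium phosphate pH 8.0 with 360 µM DTNB. Substrate was 100 µM acetylthiocholine iodide for eel AChE or butyrylthiocholine iodide for equine BChE, each reconstituted in 1% gelatin buffer. Prodrug ranged 500 µM to 2 µM. Reaction started with 0.5 U enzyme; linear rates read at 412 nm. IC50 and Ki came from non-linear regression, with Ki from varied inhibitor and substrate concentrations.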
In general terms: Ellman's reagent forms a yellow product with free thiols.

Series [4] deals with T2, Butyrylcholinesterase. The experiment in a line: Inhibition of equine serum BChE using butyrylthiocholine iodide as a substrate by spectrophotometric Ellman's assay. In a few lines: as §2
Another series deals with Serum. The experiment in a line: Half life mouse serum by reverse phase HPLC. The series is classed as ADME, cell-free. In a few lines:
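15 µl of 10 mM prodrug stock went into 85 µL mouse serum from clotted blood, pre-warmed to 37°C. Samples were taken at 0–120 min and extracted with cold acetonitrile; proteins were removed by centrifugation. Breakdown product 3,4-DAP was followed by reverse-phase HPLC. Half-life was calculated from 1-hour endpoint samples.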

Series [5] is described as follows: Half life in iv dosed mouse. The note with it: in vivo. The series is classed as ADME, organism-based.

Results on 21 compounds are retold here after ChEMBL document CHEMBL1926528, “Formulating a new basis for the treatment against botulinum neurotoxin intoxication: 3,4-Diaminopyridine prodrug design and characterization” (Bioorg Med Chem, 2011).

Usually IC50 stands for the concentration that inhibits the measured activity by half. Low readings indicate higher potency, high ones lower potency. The term Ki denotes a dissociation constant, usually derived from enzyme kinetics or from competition with a known ligand. A word on the half-life: it is the time needed for the level to fall by half in the phase considered. Lower therefore signals fast loss.

T2 sequence (Q9N1N9 whole entry): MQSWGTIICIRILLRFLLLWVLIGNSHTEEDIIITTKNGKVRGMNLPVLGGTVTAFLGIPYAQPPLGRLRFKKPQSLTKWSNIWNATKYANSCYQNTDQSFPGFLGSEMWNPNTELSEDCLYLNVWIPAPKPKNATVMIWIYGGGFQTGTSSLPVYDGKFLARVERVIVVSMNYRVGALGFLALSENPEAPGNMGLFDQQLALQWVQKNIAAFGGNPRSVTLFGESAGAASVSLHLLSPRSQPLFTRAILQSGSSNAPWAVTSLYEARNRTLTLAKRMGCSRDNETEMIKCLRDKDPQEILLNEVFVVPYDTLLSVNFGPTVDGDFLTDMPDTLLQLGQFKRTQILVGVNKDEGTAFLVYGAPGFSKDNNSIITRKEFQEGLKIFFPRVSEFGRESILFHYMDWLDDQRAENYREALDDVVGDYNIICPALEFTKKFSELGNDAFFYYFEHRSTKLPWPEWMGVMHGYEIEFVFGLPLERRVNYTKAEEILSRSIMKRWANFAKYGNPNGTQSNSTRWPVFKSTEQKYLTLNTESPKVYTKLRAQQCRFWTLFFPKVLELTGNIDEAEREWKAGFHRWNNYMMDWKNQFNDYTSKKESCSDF
T1 sequence (O42275 whole entry): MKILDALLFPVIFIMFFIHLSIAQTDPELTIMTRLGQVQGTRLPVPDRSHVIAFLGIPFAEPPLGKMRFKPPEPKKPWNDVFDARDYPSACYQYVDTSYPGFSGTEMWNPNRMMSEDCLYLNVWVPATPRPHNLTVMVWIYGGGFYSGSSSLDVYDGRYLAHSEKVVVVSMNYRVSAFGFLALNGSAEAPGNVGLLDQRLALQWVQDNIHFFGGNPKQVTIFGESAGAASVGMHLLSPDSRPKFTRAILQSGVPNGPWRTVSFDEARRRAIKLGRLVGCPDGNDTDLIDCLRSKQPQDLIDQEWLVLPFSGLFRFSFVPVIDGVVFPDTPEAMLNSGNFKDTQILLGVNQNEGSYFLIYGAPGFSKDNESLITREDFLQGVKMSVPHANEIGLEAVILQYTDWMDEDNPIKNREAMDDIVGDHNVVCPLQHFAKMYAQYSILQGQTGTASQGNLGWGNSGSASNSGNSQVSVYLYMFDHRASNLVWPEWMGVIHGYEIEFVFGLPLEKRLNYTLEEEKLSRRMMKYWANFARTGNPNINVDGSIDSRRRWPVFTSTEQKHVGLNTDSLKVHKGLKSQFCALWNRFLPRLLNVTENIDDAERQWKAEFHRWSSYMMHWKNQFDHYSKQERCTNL

On to `CC(=O)Oc1ccc(COC(=O)Nc2ccncc2N)cc1`, for which the Drug metabolism at Acetylcholinesterase [1] and at Butyrylcholinesterase [2] was 0 µM each time. Besides, the figures for the half-maximal inhibitory concentration (IC50) at Acetylcholinesterase [3] and against Butyrylcholinesterase [4] were 49.4 µM and 10.6 µM, respectively. For the same compound, the results for the Ki on Acetylcholinesterase [3] and on Butyrylcholinesterase [4] were 10.9 µM and 1.6 µM, respectively.

`CCC(=O)Oc1ccc(COC(=O)Nc2ccncc2N)cc1`: the Drug metabolism at Acetylcholinesterase [1] was determined as 145 µM; on Butyrylcholinesterase [2], 82 µM. Moreover, in the series with Serum, the t1/2 turned out to be 1.2 min. Moreover, the IC50 on Acetylcholinesterase [3] amounted to 5.2 µM; at Butyrylcholinesterase [4], 129 µM. For the same compound, the Ki was 5.7 µM at Acetylcholinesterase [3] and 25 µM on Butyrylcholinesterase [4].

As for `CCCC(=O)Oc1ccc(COC(=O)Nc2ccncc2N)cc1`, the results for the Drug metabolism at Acetylcholinesterase [1] and on Butyrylcholinesterase [2] were 10 µM and 71 µM, respectively. The IC50 at Acetylcholinesterase [3] came out at 48.8 µM; at Butyrylcholinesterase [4] it was 111 µM. In addition, the figures for the inhibitory constant (Ki) at Acetylcholinesterase [3] and on Butyrylcholinesterase [4] were 12.1 µM and 14.4 µM, respectively.

As for `CC(C)C(=O)Oc1ccc(COC(=O)Nc2ccncc2N)cc1`, the Drug metabolism on Acetylcholinesterase [1] turned out to be 105 µM; at Butyrylcholinesterase [2] it was 82 µM. Also, the t1/2 in the series on Serum is on record as 1.9 min. The IC50 against Acetylcholinesterase [3] worked out at 8.5 µM; at Butyrylcholinesterase [4] it was 122 µM. For the same compound, the inhibition constant (Ki) on Acetylcholinesterase [3] turned out to be 3.9 µM; at Butyrylcholinesterase [4], 42 µM.

Consider `CC(C)CC(=O)Oc1ccc(COC(=O)Nc2ccncc2N)cc1`, for which the Drug metabolism at Acetylcholinesterase [1] worked out at 12 µM; on Butyrylcholinesterase [2], 83 µM. In addition, the IC50 at Acetylcholinesterase [3] turned out to be 11.9 µM; against Butyrylcholinesterase [4] it was 87.7 µM. Also, the figures for the inhibition constant (Ki) at Acetylcholinesterase [3] and on Butyrylcholinesterase [4] were 55.4 µM and 38.4 µM, respectively.

`Nc1cnccc1NC(=O)OCc1ccc(OC(=O)C2CCCC2)cc1`: the Drug metabolism worked out at 34 µM on Acetylcholinesterase [1] and 79 µM at Butyrylcholinesterase [2]. In addition, the IC50 against Acetylcholinesterase [3] came out at 11.6 µM; on Butyrylcholinesterase [4] it was 77.5 µM. Further, the Ki at Acetylcholinesterase [3] is 6.8 µM; on Butyrylcholinesterase [4] it was 37.2 µM.

As for `Nc1cnccc1NC(=O)OCc1ccc(OC(=O)c2ccccc2)cc1`, the Drug metabolism stood at 1 µM at Acetylcholinesterase [1] and 0 µM at Butyrylcholinesterase [2]. Further, the values for the IC50 against Acetylcholinesterase [3] and against Butyrylcholinesterase [4] were 167 µM and 392 µM, respectively.

For `COc1cccc(C(=O)Oc2ccc(COC(=O)Nc3ccncc3N)cc2)c1`, the Drug metabolism came out at 2 µM on Acetylcholinesterase [1] and 0 µM on Butyrylcholinesterase [2]. The results for the concentration for half-maximal inhibition (IC50) at Acetylcholinesterase [3] and on Butyrylcholinesterase [4] were 163 µM and 61.7 µM, respectively.

Consider `Nc1cnccc1NC(=O)OCc1ccc(OC(=O)Cc2ccccc2)cc1`, for which the Drug metabolism on Acetylcholinesterase [1] and on Butyrylcholinesterase [2] was 0 µM throughout. In addition, the half-maximal inhibitory concentration (IC50) on Acetylcholinesterase [3] was 136 µM; at Butyrylcholinesterase [4], 32.2 µM. This compound displayed a Ki on Butyrylcholinesterase [4] of 30.7 µM.

As for `CC(C)C(=O)OCc1ccccc1COC(=O)Nc1ccncc1N`, the Drug metabolism on Acetylcholinesterase [1] was 29 µM; on Butyrylcholinesterase [2] it was 5 µM. Moreover, the concentration for half-maximal inhibition (IC50) was 496 µM on Acetylcholinesterase [3] and more than 500 µM on Butyrylcholinesterase [4].

In the case of `CC(C)C(=O)OCCOC(=O)Nc1ccncc1N`, the Drug metabolism came to 0 µM at Acetylcholinesterase [1] and 4 µM on Butyrylcholinesterase [2]. For the same compound, the 50% inhibitory concentration (IC50) against Acetylcholinesterase [3] came to 25.9 µM; against Butyrylcholinesterase [4] it was 61.9 µM. The inhibition constant (Ki) on Acetylcholinesterase [3] and at Butyrylcholinesterase [4] was more than 500 µM throughout.

In the case of `COC(=O)Nc1cnccc1N`, the Drug metabolism on Acetylcholinesterase [1] and at Butyrylcholinesterase [2] was 0 µM in each case. For the same compound, the 50% inhibitory concentration (IC50) at Acetylcholinesterase [3] and on Butyrylcholinesterase [4] was more than 500 µM throughout.

For the compound `COC(=O)Nc1ccncc1NC(=O)OC`, the Drug metabolism at Acetylcholinesterase [1] and at Butyrylcholinesterase [2] was 0 µM each time. The results for the IC50 at Acetylcholinesterase [3] and against Butyrylcholinesterase [4] were 36.3 µM and 417 µM, respectively. Also, the inhibition constant (Ki) on Acetylcholinesterase [3] and on Butyrylcholinesterase [4] was more than 500 µM each time.

With `COC(=O)Nc1ccncc1N`, the Drug metabolism on Acetylcholinesterase [1] and on Butyrylcholinesterase [2] was 0 µM in each case. Moreover, the half-inhibitory concentration (IC50) against Acetylcholinesterase [3] amounted to 45.6 µM; on Butyrylcholinesterase [4], 491 µM.

`CC(=O)Nc1ccncc1N`: the Drug metabolism on Acetylcholinesterase [1] and on Butyrylcholinesterase [2] was 0 µM each time. For the same compound, the results for the half-maximal inhibitory concentration (IC50) at Acetylcholinesterase [3] and against Butyrylcholinesterase [4] were 61.3 µM and more than 500 µM, respectively. The values for the Ki on Acetylcholinesterase [3] and at Butyrylcholinesterase [4] were 32.5 µM and 173 µM, respectively.

For the compound `CC(=O)Nc1ccncc1NC(C)=O`, the Drug metabolism at Acetylcholinesterase [1] and on Butyrylcholinesterase [2] was 0 µM in each case. The IC50 on Acetylcholinesterase [3] was found to be 34.2 µM; against Butyrylcholinesterase [4], 404 µM.

On to `Nc1cnccc1NC(=O)c1ccccc1`, for which the Drug metabolism on Acetylcholinesterase [1] and at Butyrylcholinesterase [2] was 0 µM each time. The IC50 on Acetylcholinesterase [3] and against Butyrylcholinesterase [4] was more than 500 µM in each case.

For the compound `Nc1cnccc1NC(=O)C1CCCC1`, the Drug metabolism at Acetylcholinesterase [1] turned out to be 4 µM; on Butyrylcholinesterase [2] it was 8 µM. Moreover, the half-inhibitory concentration (IC50) against Acetylcholinesterase [3] and against Butyrylcholinesterase [4] was more than 500 µM each time.

For `CC(C)OC(=O)CCC(=O)Nc1ccncc1N`, the Drug metabolism at Acetylcholinesterase [1] was 3.4 µM; on Butyrylcholinesterase [2], 5.8 µM. Further, the t1/2 with Serum is on record as 165 min. Besides, the IC50 at Acetylcholinesterase [3] stood at 88.3 µM; against Butyrylcholinesterase [4] it was 97.4 µM. The Ki turned out to be 3.2 µM at Acetylcholinesterase [3] and 62 µM at Butyrylcholinesterase [4].

`Nc1cncc(N)c1N` gave a half-life in series [5] of 18.6 min.

As for `C#CC[n+]1ccc(N)c(N)c1`, the half-life in series [5] was 72 min.
